In assay [1] the target is T1, Glutamate NMDA receptor (Rattus norvegicus) (UniProt P35439+Q00959+Q00960+Q00961+Q62645+Q8VHN2+Q9R1M7). The assay is described as follows: Efficacy in enhancing binding of [3H]- MK-801 to NMDA receptors compared to spermine. The assay is classed as protein-complex assay. A digest of the protocol:
(§1)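 Forebrains from adult male Sprague-Dawley rats (175–300 g) homogenized in 5 mM HEPES/4.5 mM Tris (pH 7.7). Membranes were washed extensively, including EDTA cycles, to remove endogenous glutamate, glycine and polyamines. About 100 μg protein was incubated with [3H]MK-801 (final 4–5 nM) and compound (1–1000 μM) for 2 h at room temperature under non-equilibrium conditions, then filtered over PEI-soaked GF/B. Nonspecific binding was taken with 100 μM phencyclidine. Efficacy is given as percent of the spermine-induced increase, ≥3 experiments.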

Assay [2] deals with Glutamate NMDA receptor. The assay is described as follows: Ability to enhance [3H]MK-801 binding to NMDA receptors in rat forebrain membranes was calculated with respect to spermine. The assay is classed as cell membranes, Membrane. A digest of the protocol: as §1
Assay [3] deals with T1, Glutamate NMDA receptor (Rattus norvegicus). The assay is described as follows: Efficacy of compound in enhancing binding of [3H]MK-801 to NMDA receptors compared to spermine. The assay is classed as protein-complex assay. A digest of the protocol: as §1
For assay [4], the target named is Glutamate NMDA receptor.
In assay [5] the target is Glutamate NMDA receptor. The experiment in a line: Inhibition of [3H]MK-801 binding to NMDA receptor by Conantokin-G (with a concentration range of 0.024-12.5 uM) stimulated by the compound at a concentration of 100 uM. The assay is classed as protein-complex assay.
For assay [6], the target named is Glutamate NMDA receptor. The experiment in a line: Inhibition of [3H]MK-801 binding to NMDA receptor by Conantokin-G (at a concentration range of 0.024-12.5 uM) stimulated by the compound at a concentration of 100 uM. The assay is classed as protein-complex assay.

Structures are written as SMILES. pEC50, pIC50: −log10 of the molar value.

Regarding `CNCCN1CCN(CCNC)CC1`, in assay [1], the Emax (commonly the greatest response seen or fitted, relative to the assay's reference) was determined as 50%. On Glutamate NMDA receptor [2], the pEC50 (commonly the EC50 on a negative log10 scale, so that one unit is a factor of ten) was 4.19.

Turning to `NCCCCN1CCCN(CCCCN)CC1`, the Emax in assay [1] stood at 76%. In addition, at Glutamate NMDA receptor [2], the pEC50 was 4.43.

Consider `CN(C)CCN1CCN(CCN(C)C)CC1`, for which, in assay [1], the Emax worked out at 51%. In addition, the pEC50 on Glutamate NMDA receptor [2] was 3.95.

Regarding `CNCCCN1CCN(CCCNC)CC1`, the Emax in assay [1] stood at 81%. The pEC50 at Glutamate NMDA receptor [2] was 4.45.

For `C1CCN(CCCN2CCN(CCCN3CCCC3)CC2)C1`, the Emax in assay [1] was found to be 64%. Further, the pEC50 at Glutamate NMDA receptor [2] is 4.34.

`NCCCCN1CCN(CCCCN)CC1`: the maximal effect (Emax) in assay [1] was 71%. Moreover, the pEC50 at Glutamate NMDA receptor [2] was 4.25.

In the case of `NCCCNCCCCNCCCN` [SPERMINE], the Emax in assay [3] was determined as 100%. Besides, the pIC50 (commonly −log10 of the IC50, conventionally taken in molar units) against Glutamate NMDA receptor [4] is 3.63. The pEC50 at Glutamate NMDA receptor [2] is 5.28.

For the molecule `NCCN1CCCN(CCN)CC1`, the Emax in assay [1] was 43%. For the same molecule, at Glutamate NMDA receptor [2], the pEC50 is 4.29.

As for `CN(C)CCCN1CCN(CCCN(C)C)CC1`, in assay [1], the Emax worked out at 66%. The pEC50 on Glutamate NMDA receptor [2] was 4.43.

`NCC(=O)N1CCN(C(=O)CN)CC1`: the Emax in assay [1] is 90%. Besides, the pEC50 on Glutamate NMDA receptor [2] is 4.02.

Take `CN(C)CCCCN1CCN(CCCCN(C)C)CC1`: in assay [1], the Emax is 84%. The pEC50 on Glutamate NMDA receptor [2] is 4.11.

As for `NCCCN1CCCN(CCCN)CC1`, the Emax in assay [1] came out at 76%. On Glutamate NMDA receptor [2], the pEC50 is 4.61.

`NCCCC(=O)N1CCN(C(=O)CCCN)CC1`: the Emax in assay [1] amounted to 45%. For the same molecule, the pEC50 on Glutamate NMDA receptor [2] is 3.62.

On to `CNCCCCN1CCN(CCCCNC)CC1`, for which the pIC50 at Glutamate NMDA receptor [5] is 3.71. For the same molecule, in assay [1], the Emax worked out at 68%. Besides, the pEC50 at Glutamate NMDA receptor [2] was 4.67.

For the molecule `NCCCN1CCN(CCCN)CC1`, the Emax in assay [1] came to 80%. In addition, the pEC50 at Glutamate NMDA receptor [2] was 4.30.

In the case of `NCC(=O)N1CCCN(C(=O)CN)CC1`, the pIC50 on Glutamate NMDA receptor [6] is 3.51. The Emax in assay [3] came out at 60%. The pEC50 on Glutamate NMDA receptor [2] is 4.74.

The values are drawn from ChEMBL document CHEMBL1128668, “Synthesis of N,N'-substituted piperazine and homopiperazine derivatives with polyamine-like actions at N-methyl-D-aspartate receptors” (J Med Chem, 1995).
